≈ marks a conversion by molar mass, not a printed value.
Key:
Format in all cases: functional
[1] = system: Cryptococcus neoformans; test: Antifungal activity against Cryptococcus neoformans assessed as growth inhibition after 72 hrs by serial dilution method
Outline: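 Compounds were taken up in DMSO and diluted in growth medium. Incubation was at 35 °C with MIC read at 72 h. MIC was the lowest concentration at which turbidity reached the 80% inhibition cutoff against the untreated growth control.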

[2] = system: Aspergillus fumigatus; test: Antifungal activity against Aspergillus fumigatus assessed as growth inhibition after 7 days by serial dilution method; conditions: 168 h
[3] = system: Nannizzia gypsea; test: Antifungal activity against Microsporum gypseum assessed as growth inhibition by serial dilution method
Outline: (§1)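 Compounds were dissolved in DMSO and diluted in growth medium. Incubation was at 28 °C. MIC was the lowest concentration with turbidity at the 80% inhibition threshold relative to the drug-free growth control.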

[4] = system: Trichophyton rubrum; test: Antifungal activity against Trichophyton rubrum assessed as growth inhibition by serial dilution method; outline: as §1
[5] = system: Candida albicans; test: Antifungal activity against Candida albicans assessed as growth inhibition after 24 hrs by serial dilution method
Outline: (§2)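 Candida strains were ATCC or clinical isolates. Compounds were dissolved in DMSO and serially diluted in growth medium. Plates were incubated at 35 °C and read at 24 h. MIC was the lowest concentration giving turbidity at […]80% inhibition relative to the growth control.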

[6] = system: Nakaseomyces glabratus; test: Antifungal activity against Candida glabrata assessed as growth inhibition after 24 hrs by serial dilution method; outline: as §2
[7] = system: Candida parapsilosis; test: Antifungal activity against Candida parapsilosis assessed as growth inhibition after 24 hrs by serial dilution method; conditions: Lodderomyces parapsilosis; outline: as §2

| SMILES | MIC80 [1] [µg/mL] | MIC80 [2] [µg/mL] | MIC80 [3] [µg/mL] | MIC80 [4] [µg/mL] | MIC80 [5] [µg/mL] | MIC80 [6] [µg/mL] | MIC80 [7] [µg/mL] |
| --- | --- | --- | --- | --- | --- | --- | --- |
| CCc1cn(C2CCN(CC(O)(Cn3cncn3)c3ccc(F)cc3F)CC2)nn1 (configuration not stated) | 1 (≈ 2.4 µM) | 64 (≈ 153 µM) | 8 (≈ 19.2 µM) | 1 (≈ 2.4 µM) | 0.125 (≈ 0.299 µM) | 0.5 (≈ 1.2 µM) | 1 (≈ 2.4 µM) |
| CCCc1cn(C2CCN(CC(O)(Cn3cncn3)c3ccc(F)cc3F)CC2)nn1 (configuration not stated) | 0.5 (≈ 1.16 µM) | 16 (≈ 37.1 µM) | 4 (≈ 9.27 µM) | 1 (≈ 2.32 µM) | 0.125 (≈ 0.29 µM) | 0.25 (≈ 0.579 µM) | 1 (≈ 2.32 µM) |
| OC(CN1CCC(n2cc(C3CC3)nn2)CC1)(Cn1cncn1)c1ccc(F)cc1F (configuration not stated) | 1 (≈ 2.33 µM) | 64 (≈ 149 µM) | 8 (≈ 18.6 µM) | 2 (≈ 4.66 µM) | 0.125 (≈ 0.291 µM) | 0.25 (≈ 0.582 µM) | 1 (≈ 2.33 µM) |
| OC(CN1CCC(n2cc(C3CCCC3)nn2)CC1)(Cn1cncn1)c1ccc(F)cc1F (configuration not stated) | 8 (≈ 17.5 µM) | > 64 | 64 (≈ 140 µM) | 16 (≈ 35 µM) | 0.5 (≈ 1.09 µM) | 4 (≈ 8.74 µM) | 8 (≈ 17.5 µM) |
| COCc1cn(C2CCN(CC(O)(Cn3cncn3)c3ccc(F)cc3F)CC2)nn1 (configuration not stated) | 0.25 (≈ 0.577 µM) | 16 (≈ 36.9 µM) | 2 (≈ 4.61 µM) | 0.5 (≈ 1.15 µM) | 0.125 (≈ 0.288 µM) | 0.25 (≈ 0.577 µM) | 0.5 (≈ 1.15 µM) |
| OCc1cn(C2CCN(CC(O)(Cn3cncn3)c3ccc(F)cc3F)CC2)nn1 (configuration not stated) | 64 (≈ 153 µM) | > 64 | > 64 | > 64 | 8 (≈ 19.1 µM) | 32 (≈ 76.3 µM) | > 64 |
| CC(O)c1cn(C2CCN(CC(O)(Cn3cncn3)c3ccc(F)cc3F)CC2)nn1 (configuration not stated) | 64 (≈ 148 µM) | > 64 | > 64 | > 64 | 8 (≈ 18.5 µM) | 16 (≈ 36.9 µM) | > 64 |
| OCCc1cn(C2CCN(CC(O)(Cn3cncn3)c3ccc(F)cc3F)CC2)nn1 (configuration not stated) | > 64 | > 64 | > 64 | > 64 | 4 (≈ 9.23 µM) | 16 (≈ 36.9 µM) | > 64 |
| OCCCc1cn(C2CCN(CC(O)(Cn3cncn3)c3ccc(F)cc3F)CC2)nn1 (configuration not stated) | > 64 | > 64 | > 64 | > 64 | 8 (≈ 17.9 µM) | 16 (≈ 35.8 µM) | > 64 |
| OCCCCc1cn(C2CCN(CC(O)(Cn3cncn3)c3ccc(F)cc3F)CC2)nn1 (configuration not stated) | 32 (≈ 69.3 µM) | > 64 | > 64 | 64 (≈ 139 µM) | 4 (≈ 8.67 µM) | 8 (≈ 17.3 µM) | 32 (≈ 69.3 µM) |
| OC(c1ccccc1)c1cn(C2CCN(CC(O)(Cn3cncn3)c3ccc(F)cc3F)CC2)nn1 (configuration not stated) | 32 (≈ 64.6 µM) | 16 (≈ 32.3 µM) | > 64 | 32 (≈ 64.6 µM) | 2 (≈ 4.04 µM) | 8 (≈ 16.1 µM) | 8 (≈ 16.1 µM) |
| OC(CN1CCC(n2cc(Cc3ccccc3)nn2)CC1)(Cn1cncn1)c1ccc(F)cc1F (configuration not stated) | 0.5 (≈ 1.04 µM) | 32 (≈ 66.7 µM) | 4 (≈ 8.34 µM) | 1 (≈ 2.09 µM) | 0.125 (≈ 0.261 µM) | 1 (≈ 2.09 µM) | 1 (≈ 2.09 µM) |
| COC(=O)CCCc1cn(C2CCN(CC(O)(Cn3cncn3)c3ccc(F)cc3F)CC2)nn1 (configuration not stated) | 4 (≈ 8.17 µM) | 64 (≈ 131 µM) | 8 (≈ 16.3 µM) | 4 (≈ 8.17 µM) | 0.25 (≈ 0.511 µM) | 2 (≈ 4.09 µM) | 4 (≈ 8.17 µM) |
| O=C(O)CCCc1cn(C2CCN(CC(O)(Cn3cncn3)c3ccc(F)cc3F)CC2)nn1 (configuration not stated) | 4 (≈ 8.41 µM) | > 64 | 32 (≈ 67.3 µM) | 4 (≈ 8.41 µM) | 0.5 (≈ 1.05 µM) | 4 (≈ 8.41 µM) | 8 (≈ 16.8 µM) |
| CCOC(=O)c1cn(C2CCN(CC(O)(Cn3cncn3)c3ccc(F)cc3F)CC2)nn1 (configuration not stated) | > 64 | > 64 | > 64 | > 64 | 8 (≈ 17.3 µM) | 32 (≈ 69.3 µM) | > 64 |
| O=C(O)c1cn(C2CCN(CC(O)(Cn3cncn3)c3ccc(F)cc3F)CC2)nn1 (configuration not stated) | 16 (≈ 36.9 µM) | > 64 | > 64 | > 64 | 4 (≈ 9.23 µM) | 8 (≈ 18.5 µM) | 64 (≈ 148 µM) |
| OC(CN1CCC(n2cc(-c3ccccc3)nn2)CC1)(Cn1cncn1)c1ccc(F)cc1F (configuration not stated) | 0.25 (≈ 0.537 µM) | > 64 | 4 (≈ 8.59 µM) | 0.5 (≈ 1.07 µM) | 0.125 (≈ 0.269 µM) | 1 (≈ 2.15 µM) | 1 (≈ 2.15 µM) |
| OC(CN1CCC(n2cc(-c3cccnc3)nn2)CC1)(Cn1cncn1)c1ccc(F)cc1F (configuration not stated) | 0.125 (≈ 0.268 µM) | 64 (≈ 137 µM) | 16 (≈ 34.3 µM) | 4 (≈ 8.57 µM) | 0.125 (≈ 0.268 µM) | 1 (≈ 2.14 µM) | 1 (≈ 2.14 µM) |
| OC(CN1CCC(n2cc(-c3ccc(Br)cc3)nn2)CC1)(Cn1cncn1)c1ccc(F)cc1F (configuration not stated) | 0.125 (≈ 0.23 µM) | > 64 | 2 (≈ 3.67 µM) | 0.25 (≈ 0.459 µM) | 0.125 (≈ 0.23 µM) | 0.5 (≈ 0.918 µM) | 1 (≈ 1.84 µM) |
| CC(=O)c1ccc(-c2cn(C3CCN(CC(O)(Cn4cncn4)c4ccc(F)cc4F)CC3)nn2)cc1 (configuration not stated) | 0.125 (≈ 0.246 µM) | 64 (≈ 126 µM) | 2 (≈ 3.94 µM) | 1 (≈ 1.97 µM) | 0.0625 (≈ 0.123 µM) | 0.5 (≈ 0.985 µM) | 0.5 (≈ 0.985 µM) |
| CN(C)c1ccc(-c2cn(C3CCN(CC(O)(Cn4cncn4)c4ccc(F)cc4F)CC3)nn2)cc1 (configuration not stated) | 1 (≈ 1.97 µM) | 8 (≈ 15.7 µM) | 4 (≈ 7.87 µM) | 2 (≈ 3.93 µM) | 0.25 (≈ 0.492 µM) | 2 (≈ 3.93 µM) | 2 (≈ 3.93 µM) |
| OC(CN1CCC(n2cc(-c3ccc(OC(F)(F)F)cc3)nn2)CC1)(Cn1cncn1)c1ccc(F)cc1F (configuration not stated) | 0.125 (≈ 0.227 µM) | 8 (≈ 14.6 µM) | 4 (≈ 7.28 µM) | 0.5 (≈ 0.91 µM) | 0.0125 (≈ 0.0227 µM) | 0.5 (≈ 0.91 µM) | 2 (≈ 3.64 µM) |
| COc1cccc(-c2cn(C3CCN(CC(O)(Cn4cncn4)c4ccc(F)cc4F)CC3)nn2)c1 (configuration not stated) | 0.125 (≈ 0.252 µM) | > 64 | 32 (≈ 64.6 µM) | 4 (≈ 8.07 µM) | 0.125 (≈ 0.252 µM) | 2 (≈ 4.04 µM) | 4 (≈ 8.07 µM) |
| Cc1ccccc1-c1cn(C2CCN(CC(O)(Cn3cncn3)c3ccc(F)cc3F)CC2)nn1 (configuration not stated) | 0.25 (≈ 0.521 µM) | > 64 | 64 (≈ 133 µM) | 0.5 (≈ 1.04 µM) | 0.125 (≈ 0.261 µM) | 0.5 (≈ 1.04 µM) | 0.5 (≈ 1.04 µM) |
| OC(Cn1cncn1)(Cn1cncn1)c1ccc(F)cc1F [FLUCONAZOLE] | 1 (≈ 3.27 µM) | > 64 | 32 (≈ 104 µM) | 8 (≈ 26.1 µM) | 0.25 (≈ 0.816 µM) | 1 (≈ 3.27 µM) | 2 (≈ 6.53 µM) |
| CCC(C)n1ncn(-c2ccc(N3CCN(c4ccc(OCC5COC(Cn6cncn6)(c6ccc(Cl)cc6Cl)O5)cc4)CC3)cc2)c1=O (configuration not stated) [ITRACONAZOLE] | 2 (≈ 2.83 µM) | 1 (≈ 1.42 µM) | 2 (≈ 2.83 µM) | 0.5 (≈ 0.709 µM) | 1 (≈ 1.42 µM) | 1 (≈ 1.42 µM) | 4 (≈ 5.67 µM) |

— ChEMBL document CHEMBL3286105, “Design, synthesis and antifungal activity of novel triazole derivatives containing substituted 1,2,3-triazole-piperdine side chains” (2014)
